Results from ChEMBL document CHEMBL1122091, “Synthesis of pyridazine analogues of the naturally occurring nucleosides cytidine, uridine, deoxycytidine, and deoxyuridine” (1982).
The source made the active and inactive calls. The calls are words filed in the database; no cut-off is given here.

Assays:
L1210 [1] = assay: In vitro inhibitory activity against growth of L1210 mouse leukemia cells at 10E-4 M concentration; IA means Inactive; type: functional, cell-based
Outline: (§1)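 L1210 mouse leukemia cells grown in static suspension culture in Fischer's medium for leukemic cells of mice; growth rate over a 3-day period measured with test compound present continuously.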

L1210 [2] = assay: In vivo percent increase in life span (%ILS) of mice bearing L1210 leukemia at a dose of 400 mg/kg; type: functional, Mus musculus; conditions: for ILS at 400 mg/kg: Mus musculus, L1210, dose 400 mg/kg
Outline: (§2)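 Run by the NCI Division of Cancer Treatment, which supplied the data, using standard National Cancer Institute protocols for mouse L1210 leukemia.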

L1210 [3] = assay: In vivo percent increase in life span (%ILS) of mice bearing L1210 leukemia at a dose of 200 mg/kg; type: functional; conditions: Mus musculus; outline: as §2
L1210 [4] = assay: In vitro inhibitory activity against growth of L1210 mouse leukemia cells at 10E-4 M concentration; type: functional; conditions: read-out: ID50 (the source's name); outline: as §1

SMILES | ID50 (L1210 [1]) | ILS at 400 mg/kg (L1210 [2]) [%] | ILS (L1210 [2]; dose 400 mg/kg) [%] | ILS at 200 mg/kg (L1210 [3]) [%] | IC50 (L1210 [4]) [µM]
CC(=O)OC[C@H]1O[C@@H](N2N=CC(=O)CC2=O)[C@H](OC(C)=O)[C@@H]1OC(C)=O | inactive | < 25 |  |  | 
O=c1cc(O)cnn1[C@@H]1O[C@H](CO)[C@@H](O)[C@H]1O (stereo in doubt; 17) |  |  | >25 |  | 
COc1cnn(C2O[C@H](CO)[C@@H](O)[C@H]2O)c(=O)c1Cl (stereo partly drawn) | inactive | < 25 |  |  | 
CN(C)c1cnn(C2O[C@H](CO)[C@@H](O)[C@H]2O)c(=O)c1N(C)C (stereo partly drawn) | inactive | < 25 |  |  | 
Nc1cnn([C@H]2C[C@H](O)[C@@H](CO)O2)c(=O)c1Cl | inactive | < 25 |  |  | 
O=C(OC[C@H]1O[C@@H](n2ncc(Cl)c(Cl)c2=O)[C@H](OC(=O)c2ccccc2)[C@@H]1OC(=O)c1ccccc1)c1ccccc1 | inactive | < 25 |  |  | 
Oc1nncc(Cl)c1Cl | inactive | > 25 |  |  | 
O=c1cnn([C@@H]2O[C@H](CO)[C@@H](O)[C@H]2O)c(=O)[nH]1 [6-AZAURIDINE] | inactive | < 25 |  |  | 
CNc1cnn(C2O[C@H](CO)[C@@H](O)[C@H]2O)c(=O)c1Cl (stereo partly drawn) | inactive | < 25 |  |  | 
CNc1cnn(C2O[C@H](CO)[C@@H](O)[C@H]2O)c(=O)c1 (stereo partly drawn) | inactive | < 25 |  |  | 
O=C1C=NN(C2O[C@H](CO)[C@@H](O)[C@H]2O)C(=O)C1 (stereo partly drawn) | inactive | < 25 |  |  | 
O=C(OC[C@H]1O[C@@H](n2ncccc2=O)[C@H](OC(=O)c2ccccc2)[C@@H]1OC(=O)c1ccccc1)c1ccccc1 | inactive | < 25 |  |  | 
CN(C)c1cnn(C2O[C@H](CO)[C@@H](O)[C@H]2O)c(=O)c1 (stereo partly drawn) | inactive | < 25 |  |  | 
Nc1cnn(C2O[C@H](CO)[C@@H](O)[C@H]2O)c(=O)c1Cl (stereo partly drawn) | inactive | < 25 |  |  | 
CN(C)c1cnn(C2O[C@H](CO)[C@@H](O)[C@H]2O)c(=O)c1Cl (stereo partly drawn) | inactive | < 25 |  |  | 
O=C1C=NN([C@H]2C[C@H](O)[C@@H](CO)O2)C(=O)C1 | inactive | < 25 |  |  | 
O=c1cc(O)cnn1[C@@H]1O[C@H](CO)[C@@H](O)[C@H]1O (stereo in doubt; 15) |  | 32 |  | 32 | 70
O=c1cccnn1C1O[C@H](CO)[C@@H](O)[C@H]1O (stereo partly drawn) | inactive | < 25 |  |  | 
COc1cnn([C@H]2C[C@H](O)[C@@H](CO)O2)c(=O)c1 | inactive | < 25 |  |  | 
CC(=O)OC[C@H]1O[C@@H](n2ncc(N)cc2=O)[C@H](OC(C)=O)[C@@H]1OC(C)=O | inactive | < 25 |  |  | 
C[Si](C)(C)Oc1nncc(Cl)c1Cl | inactive | < 25 |  |  | 
O=c1c(SCc2ccccc2)c(SCc2ccccc2)cnn1C1O[C@H](CO)[C@@H](O)[C@H]1O (stereo partly drawn) | inactive | < 25 |  |  | 
CC1(C)O[C@@H]2[C@H](O1)[C@@H](CO)O[C@H]2n1ncc(N)c(Cl)c1=O | inactive | < 25 |  |  | 
Nc1cnn([C@H]2C[C@H](O)[C@@H](CO)O2)c(=O)c1 | inactive | < 25 |  |  | 
O=c1ccn([C@@H]2O[C@H](CO)[C@@H](O)[C@H]2O)c(=O)[nH]1 [URIDINE] | inactive | < 25 |  |  | 
COc1cnn([C@H]2C[C@H](O)[C@@H](CO)O2)c(=O)c1Cl | inactive | < 25 |  |  | 
COc1cnn(C2O[C@H](CO)[C@@H](O)[C@H]2O)c(=O)c1 (stereo partly drawn) | inactive | < 25 |  |  | 
Nc1cnn(C2O[C@H](CO)[C@@H](O)[C@H]2O)c(=O)c1 (stereo partly drawn) | inactive | < 25 |  |  | 
CSc1cnn(C2O[C@H](CO)[C@@H](O)[C@H]2O)c(=O)c1SC (stereo partly drawn) | inactive | < 25 |  |  | 
